Data: ChEMBL document CHEMBL1122648 (J Med Chem, 1984)

What was measured:
[1] = Compound was evaluated for its inhibitory effect on thymidine ([3H]dThd) incorporation into DNA of CEM cells in at conc. 10e-7; type: functional, Homo sapiens, CCRF-CEM; parameters: scale not given: the % may be the effect or the level left
In short: (§1)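 Log-phase CEM or CEM/MTX (transport-defective) cells, 2×10^5 per tube in serum-free EBSS, exposed to 10^-7–10^-4 M compound for 1 h at 37 °C under 5% CO2. Then pulsed 0.5 h with [3H]dThd or [3H]dUrd, washed in cold EBSS and lysed in SDS with tRNA carrier. DNA precipitated with cold 0.5 N HClO4; acid-insoluble counts given as % of untreated controls.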

[2] = Compound was evaluated for its inhibitory effect on thymidine [3H]dThd) incorporation into DNA of CEM/MTX cells in culture at conc. 10e-5; type: functional, Homo sapiens; parameters: scale not given: the % may be the effect or the level left; in short: as §1
[3] = Compound was evaluated for its inhibitory effect on deoxyuridine ([3H]-dUrd) incorporation into DNA of CEM cells in at conc. 10e-6; type: functional, Homo sapiens, CCRF-CEM; parameters: scale not given: the % may be the effect or the level left; in short: as §1
[4] = Compound was evaluated for its inhibitory effect on thymidine ([3H]dThd) incorporation into DNA of CEM cells in culture at conc. 10e-5; type: functional, Homo sapiens, CCRF-CEM; parameters: scale not given: the % may be the effect or the level left; in short: as §1
CCRF-CEM = test: In vitro cytotoxicity by its growth inhibitory activity against human leukemic lymphoblasts (CEM cells).; type: functional, cell-based
In short: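 Human leukemic lymphoblasts (CEM) counted after 48 h of drug exposure. Compounds dissolved in Me2SO (1 mg/mL), diluted 10-fold in Me2SO, then added to growth medium (final Me2SO 0.1%). Triplicate tubes per dose, averaged; IC50 reported.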

[5] = Compound was evaluated for its inhibitory effect on thymidine ([3H]dThd) incorporation into DNA of CEM/MTX cells in culture at conc. 10e-4; type: functional, Homo sapiens; parameters: scale not given: the % may be the effect or the level left; in short: as §1
[6] = Compound was evaluated for its inhibitory effect on deoxyuridine ([3H]dUrd ) incorporation into DNA of CEM cells in culture at conc. 10e-7; type: functional, Homo sapiens, CCRF-CEM; parameters: scale not given: the % may be the effect or the level left; in short: as §1
Dihydrofolate reductase = target: T1, Dihydrofolate reductase (Bos taurus, UniProt P00376); test: In vitro ability to inhibit the Dihydrofolate reductase extracted from beef liver.
T1 sequence (P00376 whole entry): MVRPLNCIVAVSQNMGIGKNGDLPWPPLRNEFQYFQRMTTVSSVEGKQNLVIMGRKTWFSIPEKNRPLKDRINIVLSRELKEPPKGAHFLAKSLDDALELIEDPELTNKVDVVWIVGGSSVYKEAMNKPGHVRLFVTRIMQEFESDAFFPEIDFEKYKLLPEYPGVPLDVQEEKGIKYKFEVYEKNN

[7] = Compound was evaluated for its inhibitory effect on thymidine ([3H]-dThd) incorporation into DNA of CEM cells in culture at conc. 10e-4; type: functional, Homo sapiens, CCRF-CEM; parameters: scale not given: the % may be the effect or the level left; in short: as §1
[8] = Compound was evaluated for its inhibitory effect on deoxyuridine ([3H]dUrd ) incorporation into DNA of CEM/MTX cells in culture at conc. 10e-7; type: functional, Homo sapiens; parameters: scale not given: the % may be the effect or the level left; in short: as §1
[9] = Compound was evaluated for its inhibitory effect on thymidine ([3H]-dThd) incorporation into DNA of CEM/MTX cells in at conc. 10e-7.; type: functional, Homo sapiens; parameters: scale not given: the % may be the effect or the level left; in short: as §1
[10] = Compound was evaluated for its inhibitory effect on deoxyuridine ([3H]dUrd) incorporation into DNA of CEM cells in culture at conc. 10e-4; type: functional, Homo sapiens, CCRF-CEM; parameters: scale not given: the % may be the effect or the level left; in short: as §1
[11] = Compound was evaluated for its inhibitory effect on deoxyuridine ([3H]dUrd) incorporation into DNA of CEM/MTX cells in culture at conc. 10e-6; type: functional, Homo sapiens; parameters: scale not given: the % may be the effect or the level left; in short: as §1
[12] = Compound was evaluated for its inhibitory effect on deoxyuridine ([3H]dUrd) incorporation into DNA of CEM/MTX cells in culture at conc. 10e-4; type: functional, Homo sapiens; parameters: scale not given: the % may be the effect or the level left; in short: as §1
[13] = Compound was evaluated for its inhibitory effect on deoxyuridine ([3H]dUrd) incorporation into DNA of CEM/MTX cells in culture at conc. 10e-5; type: functional, Homo sapiens; parameters: scale not given: the % may be the effect or the level left; in short: as §1
[14] = Compound was evaluated for its inhibitory effect on thymidine ([3H]dThd) incorporation into DNA of CEM cells in culture at conc. 10e-6; type: functional, Homo sapiens, CCRF-CEM; parameters: scale not given: the % may be the effect or the level left; in short: as §1
[15] = Compound was evaluated for its inhibitory effect on thymidine [3H]-dThd) incorporation into DNA of CEM/MTX cells in culture at conc. 10e-6; type: functional, Homo sapiens; parameters: scale not given: the % may be the effect or the level left; in short: as §1
[16] = Compound was evaluated for its inhibitory effect on deoxyuridine ([3H]dUrd) incorporation into DNA of CEM cells in culture at conc. 10e-5; type: functional, Homo sapiens, CCRF-CEM; parameters: scale not given: the % may be the effect or the level left; in short: as §1

Row | SMILES | IC50 (Dihydrofolate reductase) | IC50 (CCRF-CEM) | also measured
1 | CCCCCCCCOC(=O)C(CCC(=O)O)NC(=O)c1ccc(N(C)Cc2cnc3nc(N)nc(N)c3n2)cc1 (stereo not drawn) | 0.36 µM | 3 µM | 
2 | CN(Cc1cnc2nc(N)nc(N)c2n1)c1ccc(C(=O)N[C@@H](CCC(=O)O)C(=O)O)cc1 [METHOTREXATE] |  | 0.025 µM | 
3 | CCCCOC(=O)C(CCC(=O)O)NC(=O)c1ccc(N(C)Cc2cnc3nc(N)nc(N)c3n2)cc1 (stereo not drawn) | 0.056 µM | 2 µM | 
4 | CCCCCCCCOC(=O)CCC(NC(=O)c1ccc(N(C)Cc2cnc3nc(N)nc(N)c3n2)cc1)C(=O)O (stereo not drawn) | 0.0054 µM | 0.92 µM | 

Now from value to compound, other results behind:

Row | IC50 (Dihydrofolate reductase) | SMILES | IC50 (CCRF-CEM) | also measured
5 | 0.037 µM | CCCCCCCCCCCCCCCCOC(=O)CCC(NC(=O)c1ccc(N(C)Cc2cnc3nc(N)nc(N)c3n2)cc1)C(=O)O (stereo not drawn) | 0.11 µM | Control [1]: 92%; Control [2]: 15%; Control [3]: 64%; Control [4]: 25%; Control [5]: 8%; Control [6]: 117%; Control [7]: 17%; Control [8]: 95%; Control [9]: 81%; Control [10]: 7%; Control [11]: 103%; Control [12]: 2%; Control [13]: 55%; Control [14]: 67%; Control [15]: 108%; Control [16]: 14%
6 | 0.0054 µM | CCCCOC(=O)CCC(NC(=O)c1ccc(N(C)Cc2cnc3nc(N)nc(N)c3n2)cc1)C(=O)O (stereo not drawn) | 0.78 µM | 
7 | 1.2 µM | CCCCCCCCCCCCCCCCOC(=O)C(CCC(=O)O)NC(=O)c1ccc(N(C)Cc2cnc3nc(N)nc(N)c3n2)cc1 (stereo not drawn) | 0.25 µM | 
8 | 0.44 µM | CCCCCCCCCCCCOC(=O)C(CCC(=O)O)NC(=O)c1ccc(N(C)Cc2cnc3nc(N)nc(N)c3n2)cc1 (stereo not drawn) | 2.1 µM | 
9 | 0.034 µM | CCCCCCCCCCCCOC(=O)CCC(NC(=O)c1ccc(N(C)Cc2cnc3nc(N)nc(N)c3n2)cc1)C(=O)O (stereo not drawn) | 0.37 µM | 
